Reference: ChEMBL document CHEMBL4138242, “Synthesis and antibacterial evaluation of novel cationic chalcone derivatives possessing broad spectrum antibacterial activity” (Eur J Med Chem, 2018)
Active and inactive are the calls of the source.

Experiments:
[1] = test system: Klebsiella pneumoniae; assay: Antibacterial activity against drug-resistant carbapenemase producing Klebsiella pneumoniae clinical isolate KP-14-45 after 16 to 20 hrs by broth microdilution method; type: functional
Outline: (§1)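 CLSI broth microdilution in Mueller-Hinton broth. A 4-6 h culture was diluted to about 10⁶ CFU/mL and mixed 1:1 with compound dilutions prepared at 256 to 0.5 µg/mL from aqueous stocks. Plates were incubated at 37 °C for 16-20 h and read visually for MIC. Each concentration was run in duplicate, and the experiment was repeated at least twice. Vancomycin and meropenem were comparators.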

[2] = test system: Staphylococcus aureus; assay: Antibacterial activity against methicillin-resistant Staphylococcus aureus clinical isolate 1104060 after 16 to 20 hrs by broth microdilution method; type: functional; outline: as §1
[3] = test system: Escherichia coli; assay: Antibacterial activity against drug-resistant NDM1 producing Escherichia coli clinical isolate Ecl-14-56 after 16 to 20 hrs by broth microdilution method; type: functional; outline: as §1
[4] = test system: Escherichia coli; assay: Antibacterial activity against drug-resistant NDM1 producing Escherichia coli clinical isolate KP-13-58 after 16 to 20 hrs by broth microdilution method; type: functional; outline: as §1
[5] = test system: Staphylococcus aureus; assay: Antibacterial activity against methicillin-resistant Staphylococcus aureus clinical isolate 0906202 after 16 to 20 hrs by broth microdilution method; type: functional; outline: as §1
[6] = test system: Staphylococcus aureus; assay: Antibacterial activity against methicillin-resistant Staphylococcus aureus clinical isolate 1207007 after 16 to 20 hrs by broth microdilution method; type: functional; outline: as §1
[7] = test system: Klebsiella pneumoniae; assay: Antibacterial activity against drug-resistant carbapenemase producing Klebsiella pneumoniae clinical isolate KP-14-1 after 16 to 20 hrs by broth microdilution method; type: functional; outline: as §1
[8] = test system: Staphylococcus aureus; assay: Antibacterial activity against methicillin-resistant Staphylococcus aureus clinical isolate 1208143 after 16 to 20 hrs by broth microdilution method; type: functional; outline: as §1
[9] = test system: Escherichia coli; assay: Antibacterial activity against drug-resistant NDM1 producing Escherichia coli clinical isolate SM-15-84 after 16 to 20 hrs by broth microdilution method; type: functional; outline: as §1
[10] = test system: Escherichia coli; assay: Antibacterial activity against drug-resistant NDM1 producing Escherichia coli clinical isolate Ecl-13-62 after 16 to 20 hrs by broth microdilution method; type: functional; outline: as §1
[11] = test system: Salmonella enterica; assay: Antibacterial activity against Salmonella enterica ATCC 13076 after 16 to 20 hrs by broth microdilution method; type: functional
Outline: (§2)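 Broth microdilution per CLSI. Bacteria grown 4-6 h (about 10⁸ CFU/mL), then diluted to about 10⁶ CFU/mL. Medium: Mueller-Hinton broth, except Luria-Bertani broth for E. coli. Compounds in sterile water, twofold series 256-0.5 µg/mL, mixed 1:1 with inoculum, 37 °C for 16-20 h. MIC is the lowest concentration without visible growth. Duplicate wells; experiment repeated at least twice.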

[12] = test system: Escherichia coli; assay: Induction of inner membrane permeabilization in Escherichia coli ATCC 25922 at 10 to 20 ug/ml measured every 2 mins for 12 mins by propidium iodide staining-based fluorescence assay; type: functional, organism-based
Outline: (§3)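 Mid-log cells (~10⁸ CFU/mL) were suspended in PBS (S. aureus) or HEPES/glucose/KCl (E. coli). They were preincubated with propidium iodide for 30 min (S. aureus) or 40 min (E. coli), and baseline fluorescence was read for 8 min. Compound was added to 20 µg/mL final, and fluorescence (ex 535/em 617 nm) was read every 2 min for 12 min.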

[13] = test system: Klebsiella pneumoniae; assay: Antibacterial activity against drug-resistant carbapenemase producing Klebsiella pneumoniae clinical isolate KP-14-8 after 16 to 20 hrs by broth microdilution method; type: functional; outline: as §1
[14] = test system: Staphylococcus aureus; assay: Antibacterial activity against methicillin-resistant Staphylococcus aureus clinical isolate 0831010 after 16 to 20 hrs by broth microdilution method; type: functional; outline: as §1
[15] = test system: Staphylococcus aureus; assay: Antibacterial activity against Staphylococcus aureus ATCC 29213 after 16 to 20 hrs by broth microdilution method; type: functional; outline: as §2
[16] = test system: Klebsiella pneumoniae; assay: Antibacterial activity against drug-resistant carbapenemase producing Klebsiella pneumoniae clinical isolate KP-14-5 after 16 to 20 hrs by broth microdilution method; type: functional; outline: as §1
[17] = test system: Klebsiella pneumoniae; assay: Antibacterial activity against drug-resistant carbapenemase producing Klebsiella pneumoniae clinical isolate KP-13-45 after 16 to 20 hrs by broth microdilution method; type: functional; outline: as §1
[18] = test system: Escherichia coli; assay: Induction of cytoplasmic membrane depolarization in Escherichia coli ATCC 25922 at 10 to 20 ug/ml measured every 2 mins for 12 mins by DiSC35 dye-based fluorescence assay; type: functional, organism-based
Outline: (§4)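 Mid-log cells (~10⁸ CFU/mL) were suspended in PBS (S. aureus) or HEPES/glucose/KCl with EDTA (E. coli). They were preloaded with DiSC3(5) for 30 min (S. aureus) or 40 min (E. coli), and baseline fluorescence was read for 8 min. Compound was added to 20 µg/mL final, and fluorescence (ex 622/em 670 nm) was read every 2 min for 12 min. Water served as control.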

[19] = test system: Klebsiella pneumoniae; assay: Antibacterial activity against drug-resistant carbapenemase producing Klebsiella pneumoniae clinical isolate KP-13-54 after 16 to 20 hrs by broth microdilution method; type: functional; outline: as §1
[20] = test system: Enterococcus faecalis; assay: Antibacterial activity against Enterococcus faecalis ATCC 29212 after 16 to 20 hrs by broth microdilution method; type: functional; outline: as §2
[21] = test system: Klebsiella pneumoniae; assay: Antibacterial activity against drug-resistant carbapenemase producing Klebsiella pneumoniae clinical isolate KP-13-55 after 16 to 20 hrs by broth microdilution method; type: functional; outline: as §1
[22] = test system: Staphylococcus aureus; assay: Induction of cytoplasmic membrane depolarization in Staphylococcus aureus ATCC 29213 at 10 to 20 ug/ml measured every 2 mins for 12 mins by DiSC35 dye-based fluorescence assay; type: functional, organism-based; outline: as §4
[23] = test system: Escherichia coli; assay: Antibacterial activity against drug-resistant NDM1 producing Escherichia coli clinical isolate CF-13-61 after 16 to 20 hrs by broth microdilution method; type: functional; outline: as §1
[24] = test system: Staphylococcus aureus; assay: Induction of inner membrane permeabilization in Staphylococcus aureus ATCC 29213 at 10 to 20 ug/ml measured every 2 mins for 12 mins by propidium iodide staining-based fluorescence assay; type: functional, organism-based; outline: as §3
[25] = test system: Klebsiella pneumoniae; assay: Antibacterial activity against drug-resistant carbapenemase producing Klebsiella pneumoniae clinical isolate KP-14-2 after 16 to 20 hrs by broth microdilution method; type: functional; outline: as §1
[26] = test system: Escherichia coli; assay: Antibacterial activity against drug-resistant NDM1 producing Escherichia coli clinical isolate Ecl-14-59 after 16 to 20 hrs by broth microdilution method; type: functional; outline: as §1
[27] = test system: Escherichia coli; assay: Antibacterial activity against drug-resistant NDM1 producing Escherichia coli clinical isolate Ecl-14-58 after 16 to 20 hrs by broth microdilution method; type: functional; outline: as §1
[28] = test system: Staphylococcus aureus; assay: Antibacterial activity against methicillin-resistant Staphylococcus aureus clinical isolate 20131012632sau after 16 to 20 hrs by broth microdilution method; type: functional; outline: as §1
[29] = test system: Staphylococcus aureus; assay: Antibacterial activity against methicillin-resistant Staphylococcus aureus clinical isolate 20130911034sau after 16 to 20 hrs by broth microdilution method; type: functional; outline: as §1
[30] = test system: Escherichia coli; assay: Antibacterial activity against drug-resistant NDM1 producing Escherichia coli clinical isolate EC-13-49 after 16 to 20 hrs by broth microdilution method; type: functional; outline: as §1
[31] = Hemolytic activity in sheep RBC after 1 hr; type: ADME, cell-based, Ovis aries, Erythrocyte; conditions: sheep red blood cells (erythrocytes)
Outline: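 Sheep red blood cells (150 µL suspension) mixed with 50 µL of compound dilutions (5120-10 µg/mL), 1 h at 37 °C, then centrifuged. Supernatant read at 540 nm. Percent hemolysis calculated relative to RBC-only control (0%) and 0.1% Triton X-100 (100%).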

[32] = test system: Staphylococcus aureus; assay: Antibacterial activity against methicillin-resistant Staphylococcus aureus clinical isolate 1-may after 16 to 20 hrs by broth microdilution method; type: functional; outline: as §1
[33] = test system: Klebsiella pneumoniae; assay: Antibacterial activity against drug-resistant carbapenemase producing Klebsiella pneumoniae clinical isolate KP-14-3 after 16 to 20 hrs by broth microdilution method; type: functional; outline: as §1
[34] = test system: Klebsiella pneumoniae; assay: Antibacterial activity against drug-resistant carbapenemase producing Klebsiella pneumoniae clinical isolate KP-14-18 after 16 to 20 hrs by broth microdilution method; type: functional; outline: as §1
[35] = test system: Staphylococcus aureus; assay: Antibacterial activity against methicillin-resistant Staphylococcus aureus clinical isolate 1105183 cono7 after 16 to 20 hrs by broth microdilution method; type: functional; outline: as §1
[36] = test system: Escherichia coli; assay: Antibacterial activity against drug-resistant NDM1 producing Escherichia coli clinical isolate 1460 after 16 to 20 hrs by broth microdilution method; type: functional; outline: as §1
[37] = test system: Klebsiella pneumoniae; assay: Antibacterial activity against drug-resistant carbapenemase producing Klebsiella pneumoniae clinical isolate EC-13-23 after 16 to 20 hrs by broth microdilution method; type: functional; outline: as §1
[38] = test system: Escherichia coli; assay: Antibacterial activity against drug-resistant NDM1 producing Escherichia coli clinical isolate CF-15-61 after 16 to 20 hrs by broth microdilution method; type: functional; outline: as §1
[39] = test system: Escherichia coli; assay: Antibacterial activity against Escherichia coli ATCC 25922 after 16 to 20 hrs by broth microdilution method; type: functional; outline: as §2
[40] = test system: Escherichia coli; assay: Antibacterial activity against drug-resistant NDM1 producing Escherichia coli clinical isolate EC-14-54 after 16 to 20 hrs by broth microdilution method; type: functional; outline: as §1
[41] = test system: Escherichia coli; assay: Antibacterial activity against drug-resistant NDM1 producing Escherichia coli clinical isolate EA-14-61 after 16 to 20 hrs by broth microdilution method; type: functional; outline: as §1
[42] = test system: Klebsiella pneumoniae; assay: Antibacterial activity against drug-resistant carbapenemase producing Klebsiella pneumoniae clinical isolate KP-14-4 after 16 to 20 hrs by broth microdilution method; type: functional; outline: as §1

CCCCCCCC[N+](C)(C)CC(=O)Nc1ccc(C(=O)/C=C/c2ccc3ccccc3c2)cc1.[Cl-]
1 µg/mL: MIC [14] | MIC [23] | MIC [29] | MIC [35] | MIC [40]
> 128 µg/mL: MIC [1] | MIC [7] | MIC [21] | MIC [25] | MIC [34]
8 µg/mL: MIC [3] | MIC [10] | MIC [11] | MIC [28] | MIC [37] | MIC [39] | MIC [41]
active: Activity [12] | Activity [18] | Activity [22] | Activity [24]
128 µg/mL: MIC [9]
374 µg/mL: HC50 at 1 h [31]
16 µg/mL: MIC [2] | MIC [13] | MIC [16] | MIC [17] | MIC [19] | MIC [26] | MIC [27] | MIC [30] | MIC [33] | MIC [36] | MIC [38]
32 µg/mL: MIC [5] | MIC [42]
2 µg/mL: MIC [4] | MIC [6] | MIC [8] | MIC [15] | MIC [20] | MIC [32]

CCCCCCCC[N+](C)(C)CC(=O)Nc1ccc(C(=O)/C=C/c2cccc(Cl)c2)cc1.[Cl-]
2 µg/mL: MIC [15] | MIC [28]
1 µg/mL: MIC [4] | MIC [8] | MIC [20] | MIC [32] | MIC [35]
16 µg/mL: MIC [9] | MIC [23]
4 µg/mL: MIC [3] | MIC [5] | MIC [10] | MIC [11] | MIC [13] | MIC [16] | MIC [17] | MIC [19] | MIC [26] | MIC [27] | MIC [30] | MIC [33] | MIC [36] | MIC [37] | MIC [39] | MIC [40] | MIC [41] | MIC [42]
8 µg/mL: MIC [1] | MIC [2] | MIC [7] | MIC [21] | MIC [25] | MIC [34] | MIC [38]
0.5 µg/mL: MIC [6] | MIC [14] | MIC [29]
active: Activity [12] | Activity [18] | Activity [22] | Activity [24]
186 µg/mL: HC50 at 1 h [31]
